Source: ChEMBL document CHEMBL1124280, “Synthesis and biological evaluation of isomeric dinucleoside monophosphates and monomethylphosphonates of 9-beta-D-arabinofuranosyladenine and related analogues” (1988)
Values after ≈ are worked out from the molar mass of the structure shown.

Key:
Type in all cases: functional
[1] = species on record: Homo sapiens; assay: Minimum cytotoxic concentration in diploid (E6SM) human cell culture
Method in brief: (§1)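 Uninfected confluent monolayers (rabbit kidney, HeLa, Vero or E6SM) were incubated with compound for the same time as the antiviral assay. The value is the lowest concentration (µg/mL) that causes a microscopically detectable change in normal cell morphology.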

[2] = tested on: L1210; assay: Inhibitory effect on Proliferation of Murine Leukemia (L1210); conditions: Mus musculus, read-out: ID50 (the source's name)
[3] = tested on: FM3A; assay: Inhibitory effect on proliferation of Murine mammary Carcinoma (FM3A); conditions: Mus musculus, read-out: ID50 (the source's name)
[4] = species on record: Homo sapiens; assay: Inhibitory effect on proliferation of Human B-Lymphoblast (Raji); conditions: read-out: ID50 (the source's name)
[5] = tested on: HeLa; assay: Minimum inhibitory concentration against vaccinia virus in aneuploid (Hela) human cells
[6] = species on record: Oryctolagus cuniculus; assay: Antiviral activity in primary rabbit kidney cell cultures against Herpes simplex virus type 2 Strain Lyons
[7] = species on record: Homo sapiens; assay: Minimum inhibitory concentration against vaccinia virus in diploid (E6SM) human cell culture
[8] = species on record: Oryctolagus cuniculus; assay: Antiviral activity in primary rabbit kidney cell cultures against Herpes Simplex virus type 1 (TK-strain B2006)
[9] = species on record: Oryctolagus cuniculus; assay: Antiviral activity in primary rabbit kidney cell cultures against Herpes Simplex virus type 1 (Fstrain)
[10] = species on record: Oryctolagus cuniculus; assay: Antiviral activity in primary rabbit kidney cell cultures against Herpes simplex virus type 2 Strain 196
[11] = species on record: Oryctolagus cuniculus; assay: Antiviral activity in primary rabbit kidney cell cultures against vaccinia virus
[12] = species on record: Oryctolagus cuniculus; assay: Antiviral activity in primary rabbit kidney cell cultures against Herpes Simplex virus type 1 (TK-strain VMW I837)
[13] = tested on: HeLa; assay: Minimum cytotoxic concentration against vaccinia virus in aneuploid (Hela) human cells; method in brief: as §1
[14] = species on record: Oryctolagus cuniculus; assay: Minimum cytotoxic concentration against herpes simplex virus in primary rabbit kidney cell cultures; method in brief: as §1
[15] = species on record: Oryctolagus cuniculus; assay: Antiviral activity in primary rabbit kidney cell cultures against vesicular stomatitis virus
[16] = species on record: Oryctolagus cuniculus; assay: Antiviral activity in primary rabbit kidney cell cultures against Herpes Simplex virus type 1 (KOS strain)
[17] = species on record: Oryctolagus cuniculus; assay: Antiviral activity in primary rabbit kidney cell cultures against Herpes simplex virus type 2 Strain G
[18] = Inhibitory effect on proliferation of Human T-Lymphoblast (Molt/4F) cells; conditions: read-out: ID50 (the source's name)
[19] = species on record: Oryctolagus cuniculus; assay: Antiviral activity in primary rabbit kidney cell cultures against Herpes Simplex virus type 1 (McIntyre strain)
[20] = tested on: Vero; assay: Minimum inhibitory concentration against vaccinia virus in vero cells of African green monkey kidney; conditions: Chlorocebus sabaeus
[21] = tested on: Vero; assay: Minimum cytotoxic concentration in vero cells of African green monkey kidney; conditions: Chlorocebus sabaeus; method in brief: as §1

Row | Structure (SMILES) | MCC [1] | IC50 [2] | IC50 [3] | IC50 [4] | MIC [5] | MIC [6] | MIC [7] | MIC [8] | MIC [9] | MIC [10] | MIC [11] | MIC [12] | MCC [13] | MCC [14] | MIC [15] | MIC [16] | MIC [17] | IC50 [18] | MIC [19] | MIC [20] | further results
1 | Nc1ncnc2c1ncn2[C@@H]1O[C@H](CO)[C@@H](OP(=O)([O-])O[C@H]2[C@H](O)[C@H](n3cnc4c(N)ncnc43)O[C@@H]2CO)[C@@H]1O.[Na+] | > 400 µg/mL | > 100 µg/mL | > 100 µg/mL | > 100 µg/mL | > 400 µg/mL | > 400 µg/mL | > 400 µg/mL | > 400 µg/mL | > 400 µg/mL | > 400 µg/mL | 300 µg/mL | > 400 µg/mL | ≥ 400 µg/mL | > 400 µg/mL | > 400 µg/mL | > 400 µg/mL | > 400 µg/mL | > 100 µg/mL | > 400 µg/mL | > 400 µg/mL | MCC [21]: ≥ 400 µg/mL
2 | Nc1ncnc2c1ncn2[C@@H]1O[C@H](COP(=O)([O-])OC[C@H]2O[C@H](n3cnc4c(N)ncnc43)[C@@H](O)[C@@H]2O)[C@@H](O)[C@@H]1O.[Na+] | ≥ 400 µg/mL | > 100 µg/mL | 86.6 µg/mL | > 100 µg/mL | 200 µg/mL | 20 µg/mL | 20 µg/mL | 300 µg/mL | 70 µg/mL | 100 µg/mL | 7 µg/mL | 150 µg/mL | > 400 µg/mL | > 400 µg/mL | > 400 µg/mL | 70 µg/mL | 70 µg/mL | 43 µg/mL | 70 µg/mL | 70 µg/mL | MCC [21]: > 400 µg/mL
3 | Nc1ncnc2c1ncn2C1O[C@H](CO)C(OP(=O)([O-])OC[C@H]2OC(n3cnc4c(N)ncnc43)[C@@H](O)[C@@H]2O)[C@@H]1O.[Na+] (stereo partly specified) | > 400 µg/mL | 22.2 µg/mL | 22.4 µg/mL | 30 µg/mL | 20 µg/mL | 2 µg/mL | 2 µg/mL | 20 µg/mL | 10 µg/mL | 7 µg/mL | 0.2 µg/mL | 20 µg/mL | ≥ 200 µg/mL | > 200 µg/mL | > 100 µg/mL | 20 µg/mL | 7 µg/mL | 13.6 µg/mL | 10 µg/mL | 20 µg/mL | MCC [21]: > 400 µg/mL
4 | Nc1ncnc2c1ncn2C1O[C@H](CO)[C@@H](OP(=O)([O-])OC[C@H]2OC(n3cnc4c(N)ncnc43)[C@H](O)[C@H]2O)[C@@H]1O.[Na+] (stereo partly specified) | ≥ 400 µg/mL | 10 µg/mL | 20.4 µg/mL | 32.3 µg/mL | 20 µg/mL | 2 µg/mL | 10 µg/mL | 20 µg/mL | 10 µg/mL | 20 µg/mL | 2 µg/mL | 20 µg/mL | 100 µg/mL | 100 µg/mL | > 40 µg/mL | 20 µg/mL | 7 µg/mL | 23.3 µg/mL | 7 µg/mL | 20 µg/mL | MCC [21]: > 40 µg/mL
5 | Nc1ncnc2c1ncn2[C@@H]1O[C@H](COP(=O)(O)O)[C@@H](O)[C@@H]1O [VIDARABINE PHOSPHATE] | ≥ 400 µg/mL | 24.2 µg/mL | 23.9 µg/mL | 32.6 µg/mL | 20 µg/mL | 2 µg/mL | 7 µg/mL | 20 µg/mL | 7 µg/mL | 20 µg/mL | 0.2 µg/mL | 20 µg/mL | ≥ 400 µg/mL | > 100 µg/mL | > 400 µg/mL | 20 µg/mL | 7 µg/mL | 18.5 µg/mL | 10 µg/mL | 20 µg/mL | MCC [21]: ≥ 200 µg/mL
6 | Nc1ncnc2c1ncn2[C@@H]1O[C@H](CO)[C@@H](O)[C@@H]1O [VIDARABINE] | > 400 µg/mL | 21 µg/mL (≈ 78.6 µM) | 21.1 µg/mL (≈ 79 µM) | 25.9 µg/mL (≈ 96.9 µM) | 20 µg/mL (≈ 74.8 µM) | 7 µg/mL (≈ 26.2 µM) | 7 µg/mL (≈ 26.2 µM) | 20 µg/mL (≈ 74.8 µM) | 7 µg/mL (≈ 26.2 µM) | 20 µg/mL (≈ 74.8 µM) | 2 µg/mL (≈ 7.48 µM) | 20 µg/mL (≈ 74.8 µM) | > 200 µg/mL | > 100 µg/mL | 20 µg/mL (≈ 74.8 µM) | 20 µg/mL (≈ 74.8 µM) | 7 µg/mL (≈ 26.2 µM) | 16.7 µg/mL (≈ 62.5 µM) | 10 µg/mL (≈ 37.4 µM) | 70 µg/mL (≈ 262 µM) | MCC [21]: ≥ 400 µg/mL
